Measured values from ChEMBL document CHEMBL3877264, “Quinolidene-rhodanine conjugates: Facile synthesis and biological evaluation” (Eur J Med Chem, 2017).
In brackets after ≈: the same amount, converted by molar mass.

Columns and labels:
Assay type in all cases: functional
[1] = tested on: Mycobacterium tuberculosis; assay: Growth inhibition of Mycobacterium bovis BCG ATCC 35743 at active stage measured after 8 days by nitrate reductase dye based two fold dilution method; settings: BCG str. ATCC 35743, 192 h
How it was run: (§1)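 M. bovis BCG was grown in Dubos medium and assayed in Mycobacterium pheli minimal medium (pH 6.6), with compounds from DMSO stocks. Incubation lasted 8 days for active and 12 days for dormant cultures. Viability was read by nitrate reductase at 540 nm against cell-free blanks, with vehicle set as 100% growth. Primary screen was at 30, 10 and 3 µg/ml, in triplicate, mean ± SD. MIC was taken from dose-response curves.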

[2] = tested on: Mycobacterium tuberculosis; assay: Growth inhibition of Mycobacterium bovis BCG ATCC 35743 at dormant stage at 3 ug/ml measured after 12 days by nitrate reductase dye based two fold dilution method relative to control; settings: BCG str. ATCC 35743, 288 h, read-out: GI; how it was run: as §1
Pseudomonas fluorescens [3] = assay: Growth inhibition of Pseudomonas fluorescens NCIM 2036 at 30 ug/ml measured after 8 hrs relative to control; settings: NCIM 2036, 8 h, read-out: GI
How it was run: (§2)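 Bacteria grown in LB at 37 °C and 180 rpm to OD 1. Compounds added to wells, then 0.1% inoculum of 1 OD culture (620 nm). Growth read as OD at 620 nm after 8 h for gram-negative and after 12 h for gram-positive strains.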

Pseudomonas fluorescens [4] = assay: Growth inhibition of Pseudomonas fluorescens NCIM 2036 at 10 ug/ml measured after 8 hrs relative to control; settings: NCIM 2036, 8 h, read-out: GI; how it was run: as §2
[5] = Antifungal activity against Fusarium oxysporum NCIM 1332 by standard agar method
How it was run: (§3)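 MICs determined by standard agar method; DMSO as solvent control.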

Staphylococcus aureus [6] = assay: Growth inhibition of Staphylococcus aureus NCIM 2010 at 30 ug/ml measured after 12 hrs relative to control; settings: NCIM 2010, 12 h, read-out: GI; how it was run: as §2
Pseudomonas fluorescens [7] = assay: Growth inhibition of Pseudomonas fluorescens NCIM 2036 at 3 ug/ml measured after 8 hrs relative to control; settings: NCIM 2036, 8 h, read-out: GI; how it was run: as §2
[8] = Antifungal activity against Cryptococcus neoformans NCIM 576 by standard agar method; how it was run: as §3
Bacillus subtilis [9] = assay: Growth inhibition of Bacillus subtilis NCIM 2079 at 30 ug/ml measured after 12 hrs relative to control; settings: NCIM 2079, 12 h, read-out: GI; how it was run: as §2
Escherichia coli [10] = assay: Antibacterial activity against Escherichia coli NCIM 2688 measured after 8 hrs; settings: NCIM 2688, 8 h; how it was run: as §2
Escherichia coli [11] = assay: Growth inhibition of Escherichia coli NCIM 2688 at 3 ug/ml measured after 8 hrs relative to control; settings: NCIM 2688, 8 h, read-out: GI; how it was run: as §2
[12] = tested on: Mycobacterium tuberculosis; assay: Growth inhibition of Mycobacterium bovis BCG ATCC 35743 at dormant stage at 30 ug/ml measured after 12 days by nitrate reductase dye based two fold dilution method relative to control; settings: BCG str. ATCC 35743, 288 h, read-out: GI; how it was run: as §1
Bacillus subtilis [13] = assay: Growth inhibition of Bacillus subtilis NCIM 2079 at 3 ug/ml measured after 12 hrs relative to control; settings: NCIM 2079, 12 h, read-out: GI; how it was run: as §2
Aspergillus flavus = assay: Antifungal activity against Aspergillus flavus NCIM 539 by standard agar method; how it was run: as §3
Staphylococcus aureus [14] = assay: Antibacterial activity against of Staphylococcus aureus NCIM 2010 measured after 12 hrs; settings: NCIM 2010, 12 h; how it was run: as §2
Staphylococcus aureus [15] = assay: Growth inhibition of Staphylococcus aureus NCIM 2010 at 3 ug/ml measured after 12 hrs relative to control; settings: NCIM 2010, 12 h, read-out: GI; how it was run: as §2
[16] = tested on: Mycobacterium tuberculosis; assay: Growth inhibition of Mycobacterium tuberculosis H37Ra ATCC 25177 at dormant stage measured after 12 days by XTT dye based two fold dilution method; settings: H37Ra ATCC 25177, 288 h
How it was run: (§4)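 MTB H37Ra was grown in Dubos medium, then exposed in Mycobacterium pheli minimal medium (pH 6.6) to compounds dissolved in DMSO. The assay ended on day 8 (active) or day 12 (dormant). Viable cells were measured by XTT reduction menadione assay at 470 nm, blank-corrected, relative to vehicle control. Triplicates were expressed as mean ± SD. MIC came from dose-response curves.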

[17] = tested on: Mycobacterium tuberculosis; assay: Growth inhibition of Mycobacterium bovis BCG ATCC 35743 at dormant stage at 10 ug/ml measured after 12 days by nitrate reductase dye based two fold dilution method relative to control; settings: BCG str. ATCC 35743, 288 h, read-out: GI; how it was run: as §1
Bacillus subtilis [18] = assay: Antibacterial activity against Bacillus subtilis NCIM 2079 measured after 12 hrs; settings: NCIM 2079, 12 h; how it was run: as §2
Pseudomonas fluorescens [19] = assay: Antibacterial activity against Pseudomonas fluorescens NCIM 2036 measured after 8 hrs; settings: NCIM 2036, 8 h; how it was run: as §2
Escherichia coli [20] = assay: Growth inhibition of Escherichia coli NCIM 2688 at 10 ug/ml measured after 8 hrs relative to control; settings: NCIM 2688, 8 h, read-out: GI; how it was run: as §2
Bacillus subtilis [21] = assay: Growth inhibition of Bacillus subtilis NCIM 2079 at 10 ug/ml measured after 12 hrs relative to control; settings: NCIM 2079, 12 h, read-out: GI; how it was run: as §2
Candida albicans = assay: Antifungal activity against Candida albicans NCIM 3471 by standard agar method; how it was run: as §3
Aspergillus niger = assay: Antifungal activity against Aspergillus niger NCIM 1196 by standard agar method; how it was run: as §3
Escherichia coli [22] = assay: Growth inhibition of Escherichia coli NCIM 2688 at 30 ug/ml measured after 8 hrs relative to control; settings: NCIM 2688, 8 h, read-out: GI; how it was run: as §2
[23] = tested on: Mycobacterium tuberculosis; assay: Growth inhibition of Mycobacterium bovis BCG ATCC 35743 at dormant stage measured after 12 days by nitrate reductase dye based two fold dilution method; settings: BCG str. ATCC 35743, 288 h; how it was run: as §1
Staphylococcus aureus [24] = assay: Growth inhibition of Staphylococcus aureus NCIM 2010 at 10 ug/ml measured after 12 hrs relative to control; settings: NCIM 2010, 12 h, read-out: GI; how it was run: as §2
[25] = tested on: Mycobacterium tuberculosis; assay: Growth inhibition of Mycobacterium tuberculosis H37Ra ATCC 25177 at active stage measured after 8 days by XTT dye based two fold dilution method; settings: H37Ra ATCC 25177, 192 h; how it was run: as §4

Row | Structure (SMILES) | IC50 [1] | IC90 [1] | inhibition of growth at 3 µg/mL [2] | inhibition of growth at 30 µg/mL (Pseudomonas fluorescens [3]) | inhibition of growth at 10 µg/mL (Pseudomonas fluorescens [4]) | MIC [5] | inhibition of growth at 30 µg/mL (Staphylococcus aureus [6]) | inhibition of growth at 3 µg/mL (Pseudomonas fluorescens [7]) | MIC [8] | inhibition of growth at 30 µg/mL (Bacillus subtilis [9]) | MIC (Escherichia coli [10]) | inhibition of growth at 3 µg/mL (Escherichia coli [11]) | inhibition of growth at 30 µg/mL [12] | inhibition of growth at 3 µg/mL (Bacillus subtilis [13]) | MIC (Aspergillus flavus) | MIC (Staphylococcus aureus [14]) | inhibition of growth at 3 µg/mL (Staphylococcus aureus [15]) | IC50 [16] | IC90 [16] | inhibition of growth at 10 µg/mL [17] | further results
1 | O=C1NC(=S)S/C1=C\c1cc2ccccc2nc1Cl | > 30 µg/mL | > 30 µg/mL | -80.1% | 5.4% | -9.65% | 100 µg/mL (≈ 326 µM) | -28.2% | -17.5% | 50 µg/mL (≈ 163 µM) | 0.707% | > 30 µg/mL | -40.6% | -43.1% | 7.53% | 150 µg/mL (≈ 489 µM) | > 30 µg/mL | -15.7% | > 30 µg/mL | > 30 µg/mL | -22.1% | MIC (Bacillus subtilis [18]): > 30 µg/mL; MIC (Pseudomonas fluorescens [19]): > 30 µg/mL; inhibition of growth at 10 µg/mL (Escherichia coli [20]): -14.7%; inhibition of growth at 10 µg/mL (Bacillus subtilis [21]): 0.915%; MIC (Candida albicans): 150 µg/mL (≈ 489 µM); MIC (Aspergillus niger): 100 µg/mL (≈ 326 µM); inhibition of growth at 30 µg/mL (Escherichia coli [22]): -28.5%; IC50 [23]: > 30 µg/mL; IC90 [23]: > 30 µg/mL; inhibition of growth at 10 µg/mL (Staphylococcus aureus [24]): -21.3%; IC50 [25]: > 30 µg/mL; IC90 [25]: > 30 µg/mL
2 | O=C(O)CN1C(=O)/C(=C/c2cc3cc(Cl)ccc3nc2Cl)SC1=S | > 30 µg/mL | > 30 µg/mL | -9.46% | -2.12% | -1.23% | 150 µg/mL (≈ 376 µM) | -32.2% | -72.5% | 125 µg/mL (≈ 313 µM) | 1.23% | > 30 µg/mL | -12.7% | 9.92% | -4.86% | 150 µg/mL (≈ 376 µM) | > 30 µg/mL | -1.15% | > 30 µg/mL | > 30 µg/mL | 2.07% | MIC (Bacillus subtilis [18]): > 30 µg/mL; MIC (Pseudomonas fluorescens [19]): > 30 µg/mL; inhibition of growth at 10 µg/mL (Escherichia coli [20]): -12.4%; inhibition of growth at 10 µg/mL (Bacillus subtilis [21]): -12.6%; MIC (Candida albicans): 125 µg/mL (≈ 313 µM); MIC (Aspergillus niger): 100 µg/mL (≈ 250 µM); inhibition of growth at 30 µg/mL (Escherichia coli [22]): -14%; IC50 [23]: > 30 µg/mL; IC90 [23]: > 30 µg/mL; inhibition of growth at 10 µg/mL (Staphylococcus aureus [24]): 3.88%; IC50 [25]: > 30 µg/mL; IC90 [25]: > 30 µg/mL
